The source of these data is publication PMC11755176 (ACS Omega, 2025).

Data set [1] has as its system nonsmall cell lung cancer cells (A549). Description: MTT cytotoxicity assay, A549. Format: cell-based. The conditions noted are these: for IC50 A549: MTT assay, 72 h incubation, mean ± SD of three independent experiments; for IC50: Homo sapiens, A549, 72 h, read-out: IC50 A549. In short, it runs like this: (§1)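 Cells kept in DMEM with 10% FBS and 1% penicillin-streptomycin at 37 °C, 5% CO2. Seeding: A549 5 × 10^3, HeLa 1 × 10^3, Vero 2 × 10^3 cells/well. After 16−18 h, medium replaced with graded compound concentrations for 72 h. MTT 0.5 mg/mL for 3 h; formazan dissolved in DMSO; A570 (reference 630 nm). IC50 by nonlinear regression; doxorubicin positive control.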
A general note: Formazan colour is commonly taken as a measure of viable cells.

In data set [2] the test system is HCT 116 colorectal cancer cells. The settings on record: cited from earlier work.
Data set [3] has as its system NCI-H187 cancer cell line. The conditions noted are these: previously reported; cited from earlier work.
Another data set has as its system HeLa cells. In words: Apoptosis analysis. It counts as cell-based, human. The settings on record: both tested concentrations, Figure 4C,D.
A further data set relates to Vero cells. Description: MTT cytotoxicity assay, Vero. It counts as cell-based. The settings on record: 72 h incubation, mean ± SD of three independent experiments. In a few lines:
as §1

The test system of data set [4] is human cervical carcinoma cells (HeLa). Description: MTT cytotoxicity assay, HeLa. It counts as cell-based. The conditions noted are these: 72 h incubation, mean ± SD of three independent experiments. In a few lines:
as §1

A further data set relates to A549 cells. In words: Apoptosis analysis. Format: cell-based. The conditions noted are these: compared to untreated, Figure 4A,B.

As a reminder, the IC50 is the midpoint of a concentration-inhibition curve.

As for `O=C1C[C@@H](c2ccccc2)Oc2cc(O)cc(O)c21` [Compound 4, pinocembrin], the “IC50 A549” value in data set [1] is “inactive”. In data set [2], the “cytotoxic activity (in words)” value is given as “exhibit cytotoxic activity”. Moreover, the “IC50 NCI-H187” value in data set [3] is “inactive”. In the data set on HeLa cells, the “apoptosis induction (in words)” value is “increased apoptotic cells in a dose-dependent manner”.
`O=C1C[C@@H](c2ccccc2)Oc2cc(O)c(Cc3ccccc3O)c(O)c21` [Compound 5, isochamanetin]: in data set [1], the “IC50 A549” value is “inactive”. Also, the “IC50 Vero” value in the data set on Vero cells is “inactive”. Further, in data set [4], the “IC50 HeLa” value is “inactive”.
Turning to `O=C1C[C@@H](c2ccccc2)Oc2c(Cc3ccccc3O)c(O)c(Cc3ccccc3O)c(O)c21` [Compound 7, dichamanetin], the IC50 in data set [1] was found to be 14.9 ± 0.6 µM. Further, the “apoptosis induction (in words)” value with A549 cells is recorded as “moderate level of apoptosis”. Besides, the “IC50 HeLa” value in data set [4] was “inactive”.
For the compound `COc1cccc2c1C(=O)c1c(O)c3c(c(O)c1C2=O)C[C@@](O)(C(=O)CO)C[C@@H]3O[C@H]1C[C@H](N)[C@H](O)[C@H](C)O1` [doxorubicin, reference compound], in data set [1], the IC50 was found to be 0.04 µM.
